Out of some 2,400 compounds screened, about 1,200 (50%) were called active.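 Rule for the calls: active = activation above the run cutoff, the mean activation over all tested wells plus 3 SD (cut at about 12% in these data); inactive = the rest.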 So high a share suggests a set chosen from earlier hits. A selection follows.
Assay: nonselective calcium mobilization agonists, CHO-Ga16 cells, counter-screen for hTAAR1 agonist project, cell-based, fluorescence, CHO-Ga16 parental line (AID 651787)
Details: Fluo-8 calcium fluorescence, at 3 µM, hits give high values, normalized to maximal ATP response, DMSO zero
How it was run: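 Test system: CHO-Gα16 parental cells without hTAAR1 / Quantity: 750 cells per well / Detection: Fluo-8 calcium dye fluorescence, excitation 470-495 nm, emission 515-575 nm / Benchmarks: DMSO (0%) and EC100 ATP (100%) / Schedule: 17-24 h seeding, dye 75 min 37 °C, 30 min RT / Read-out basis: percent activation from max/basal fluorescence ratio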

Row | Structure (SMILES) | activation
1 | O=C(O)C1CC=CCC1C(=O)NCCc1ccccc1 (stereo not given) | 0.16% (inactive)
2 | COc1ccc(CC(N)c2csc(NC(=O)Cc3ccccc3)n2)cc1 (stereo not given) | 15.8% (active)
3 | CCOc1ccc(Br)cc1CSC(=N)N | 9.07% (inactive)
4 | NC[C@H](Cc1ccccc1)NCCc1cc(C(F)(F)F)cc(C(F)(F)F)c1 | 21.6% (active)
5 | S=C(NCCc1ccccc1)N1CCn2cccc2C1c1ccncc1 (stereo not given) | 12.7% (active)
6 | CCCCCc1c(Cc2ccccc2)ncn1CCc1ccccc1OC | 17% (active)
7 | C[C@H](NC(=O)c1ccccc1)C(=O)OCC(=O)c1c[nH]c2ccccc12 | 0% (inactive)
8 | COc1cccc(N(CC(=O)N2CCc3ccccc3C2)S(C)(=O)=O)c1 | 1.72% (inactive)
9 | CCc1ccccc1S(=O)(=O)Cc1ccc(C(=O)NCCc2ccccc2)o1 | 5.88% (inactive)
10 | O=C(c1noc2c1CCCC2)N1CCc2ccccc2C1 | 3.31% (inactive)
11 | O=C(Nc1cccc(NC(=O)c2ccc(Br)cc2)c1)c1ccccc1 | 5.7% (inactive)
12 | O=C(CCCN=C1NS(=O)(=O)c2ccccc21)OCC(=O)c1ccc(F)c(F)c1 | 51.3% (active)
13 | Cc1c(CNCCc2ccccc2)c(C(=O)O)c(C)n1-c1ccccc1 | 1.76% (inactive)
14 | CCCCCc1c(-c2cccc(Br)c2)ncn1CCc1ccccc1OC | 10.8% (inactive)
15 | COc1ccc(C(=O)NC(=S)NNC(=O)c2c(-c3ccccc3)noc2C)cc1 | 68.8% (active)
16 | O=C(Nc1ccc(Cl)cc1)N1CCc2[nH]c3ccccc3c2C1 | 1.95% (inactive)
17 | O=C(NCCc1ccccc1)Oc1ccc(Cl)cc1 | 1.7% (inactive)
18 | COc1ccc(C(=O)CN2C(=O)NC(C)(c3ccc(C)cc3)C2=O)cc1OC (stereo not given) | 20.1% (active)
19 | c1ccc2c(c1)OCC(CNc1ncnc3nc[nH]c13)O2 (stereo not given) | 170% (active)
20 | O=C(NCCc1ccccc1)C(=O)NCC1OCCN1S(=O)(=O)c1cccs1 (stereo not given) | 1.98% (inactive)
21 | O=C(CNC(=O)c1ccccc1F)OCC(=O)c1c[nH]c2ccccc12 | 2.13% (inactive)
22 | CCCSc1nc2c(c(=O)n(C)c(=O)n2C)n1Cc1ccc(C)cc1 | 34.2% (active)
23 | c1ccc(CCN2CN=C(Nc3nc4ccccc4o3)NC2)cc1 | 0.14% (inactive)
24 | Fc1ccc(NC(=S)N2CCc3[nH]c4ccccc4c3C2)cc1 | 11.5% (active)

Row | Structure (SMILES) | activation
25 | Cc1cccc(NC(=O)C(C)N2C(=O)C3C4CC(C(Br)C4Br)C3C2=O)c1 (stereo not given) | 25.2% (active)
26 | CCC(c1nnnn1Cc1ccco1)N(CCc1ccccc1)Cc1cc2ccc(OC)cc2[nH]c1=O (stereo not given) | 4.24% (inactive)
27 | COc1ccc(NC(=O)C(=O)NCC(c2ccco2)N2CCc3ccccc3C2)cc1 (stereo not given) | 0.06% (inactive)
28 | O=C(COC(=O)Cc1ccccc1F)NCCc1ccccc1 | 0.47% (inactive)
29 | COc1ccc(C(=O)NC(=S)NNC(=O)CCc2ccccc2)cc1 | 87.2% (active)
30 | O=C1CCCN2N=C(SCC(=O)Nc3ccc(Br)cc3)SC2=N1 | 8.82% (inactive)
31 | COc1ccc2cc(-c3[nH]ncc3CNCCn3nc(C)cc3C)ccc2c1 | 0.78% (inactive)
32 | Nc1cc(OC(=O)c2ccccc2Br)nn1S(=O)(=O)c1ccccc1 | 39.3% (active)
33 | OC(CNCCc1ccc(Cl)cc1Cl)COc1ccccc1 (stereo not given) | 17.8% (active)
34 | CCCCC(=O)NNC(=S)NC(=O)C(c1ccccc1)c1ccccc1 | 119% (active)
35 | c1ccc2c(c1)C(=NC1CCCCC1)NC2=NC1CCCCC1 | 59.9% (active)
36 | S=C(Nc1ccc(Br)cc1)NC1CCN(Cc2ccccc2)CC1 | 22.9% (active)
37 | CSc1nc(N)c(C#N)c(-c2ccccc2Cl)c1C#N | 54.2% (active)
38 | CCN(CC)c1ccc2oc(=O)c(C)nc2c1 | 43.7% (active)
39 | CCCCCC(=O)NC(=S)NNC(=O)c1ccc([N+](=O)[O-])cc1 | 91.4% (active)
40 | c1ccc(Nc2nc(N3CCOCC3)c3ccccc3n2)cc1 | 14.2% (active)
41 | Cc1ccc(O)c(NC(=S)NC(=O)COc2ccc(Br)cc2)c1 | 101% (active)
42 | COc1ccc(Cl)cc1C(=O)NNC(=S)NC(=O)/C=C/c1ccco1 | 83.3% (active)
43 | COc1ccc(OC)c(C(c2nnnn2C(C)(C)C)N2CCc3ccccc3C2)c1 (stereo not given) | -0.7% (inactive)
44 | Cc1cc(=O)oc2c(C)c(OCC(=O)NCCN3CCOCC3)ccc12 | 4.41% (inactive)
45 | CN(C)c1ccc(/C=C2\NC(=S)N(Cc3ccccc3)C2=O)cc1 | 67.4% (active)
46 | COC(=O)c1[nH]c2cccc(C)c2c1NC(=O)CN1CCCc2ccccc21 | 11.5% (inactive)
47 | O=C1C=C(c2ccc(Cl)cc2)C(=O)N1Nc1ccccc1 | 46% (active)
48 | NC(=O)C1=C[C@H](c2csc3ccccc23)C[C@H](OCc2ccc(CO)cc2)O1 | 33.4% (active)

Row | Structure (SMILES) | activation
49 | Cc1ccn2c(=O)c(C(=O)NCCC3=CCCCC3)c(O)nc2c1 | 4.2% (inactive)
50 | CCCn1c(O)c(CN2CCCC(C)C2)c(C)c(C#N)c1=O (stereo not given) | 4.14% (inactive)
51 | CCCCc1c(-c2ccc(Br)cc2)ncn1CCc1ccccc1OC | 13.2% (active)
52 | CCCc1cc(C(=O)Nc2ccc(C(=O)OC)cc2)cs1 | 4.88% (inactive)
53 | c1ccc(-c2csc(N3CCc4ccccc4C3)n2)cc1 | 0.58% (inactive)
54 | CC(Oc1ccc(Cl)cc1)C(=O)OCC(=O)Nc1ncc(Cl)cc1Cl (stereo not given) | 14.9% (active)
55 | O=C(Cc1ccc(Cl)cc1)NC(=S)Nc1ccccc1O | 103% (active)
56 | O=C(Nc1ccncc1)Nc1ccc(F)cc1 | 4.69% (inactive)
57 | COc1ccc(C(=O)NNC(=S)NC(=O)c2ccccc2)cc1 | 94.4% (active)
58 | Cc1ccccc1-c1nc(CS(=O)(=O)CC(=O)N2CCc3ccccc3C2)c(C)o1 | 5.05% (inactive)
59 | Nc1c(NCCc2ccccc2)c2ccccc2oc1=O | 6.54% (inactive)
60 | CCc1c(-c2ccccc2OC)ncn1CCc1ccccc1OC | 5.18% (inactive)
61 | O=C(O)C1C2C=CC(O2)C1C(=O)NCCc1cccc(Cl)c1 (stereo not given) | 2.07% (inactive)
62 | COc1cc(OC)c(-n2cc(-c3ccc(Cl)cc3)[nH]c2=O)cc1Cl | 74.4% (active)
63 | NC(c1ccccc1)c1csc(NC(=O)Nc2cccc(C(F)(F)F)c2)n1 (stereo not given) | 37% (active)
64 | NC(Cc1ccccc1)c1csc(Nc2cc(Oc3ccccc3)ncn2)n1 (stereo not given) | 39% (active)
65 | O=[N+]([O-])c1cc(S(=O)(=O)NCCc2ccccn2)ccc1Cl | 2.99% (inactive)
66 | CC(=O)Nc1ccccc1Sc1ccc2c3c(cccc13)C(=O)N(c1ccc(C)cc1)C2=O | 0.61% (inactive)
67 | CCCCCc1c(-c2ccc(OC)c(OC)c2)ncn1CCc1ccccc1OC | 17.4% (active)
68 | Nc1cccc2c1C(=O)N(Cc1nnc(-c3ccccc3Br)o1)C2=O | 60.4% (active)
69 | Cc1cc2nc3c(=O)[nH]c(=O)nc-3n(C[C@H](O)[C@H](O)[C@H](O)CO)c2cc1C | 138% (active)
70 | CN(C(=O)CN(CCO)CC(=O)N(C)C(C)(C)Cc1ccccc1)C(C)(C)Cc1ccccc1 | 84.7% (active)
71 | CCCCOc1ccc(CSC(=N)N)cc1[N+](=O)[O-] | 22.3% (active)
72 | CCCC1CCC(=NNC(=S)NCCc2ccccc2)CC1 (stereo not given) | 14.1% (active)

Row | Structure (SMILES) | activation
73 | CCCOc1ccc(-c2c(C(=O)N/N=C/c3ccco3)nnn2-c2nonc2N)cc1 | 39.5% (active)
74 | Cc1onc(-c2ccccc2)c1C(=O)NNC(=S)NC(=O)c1ccc(F)cc1 | 105% (active)
75 | Cc1ccccc1NC(=S)NC(=O)Cc1ccc(Cl)cc1 | 41.1% (active)
76 | O=Cc1c(NCCc2cccc(F)c2)c2ccccc2[nH]c1=O | 2.77% (inactive)
77 | O=c1cnnc(Nc2ccccc2)[nH]1 | 4.92% (inactive)
78 | CCCc1ccc(OCC(=O)NNC(=S)NC(=O)c2ccco2)cc1 | 64.1% (active)
79 | CN(C)CCCN(C(=O)c1ccc(S(=O)(=O)N2CCCCCC2)cc1)c1nc2ccc(Br)cc2s1 | 36.2% (active)
80 | CCc1ccc(-c2nn(-c3ccccc3)cc2CSC(=N)N)cc1 | 26.4% (active)
81 | Nc1nonc1-n1nnc(C(=O)N/N=C/c2ccc(Cl)cc2)c1-c1ccc2c(c1)OCO2 | 92.4% (active)
82 | Cc1ccc(Cl)cc1N1CCN(C(=O)c2cccc3c(=O)c(C)c(-c4ccccc4)oc23)CC1 | 78.9% (active)
83 | Cc1ccc(S(=O)(=O)N(CC(=O)N2CCc3ccccc3C2)c2cccc(Cl)c2)cc1 | -0.38% (inactive)
84 | Cn1c(=O)c(=O)n(C)c2cc(S(=O)(=O)NCCc3ccccc3)ccc21 | 0.95% (inactive)
85 | Nc1c(C(=O)c2cccs2)sc2nsc(SCCN3CCCCC3)c12 | 72.3% (active)
86 | CCOC(=O)Cc1csc(NC(=O)Nc2ccccc2)n1 | 10.9% (inactive)
87 | Cc1ccc(Sc2cc(N3CCOCC3)nc(-c3ccccc3)n2)cc1 | 4.27% (inactive)
88 | CCCCc1c(-c2ccc(Cl)cc2)ncn1CCc1ccccc1OC | 16.1% (active)
89 | COc1ccc(OC)c(NC(=S)N2CCc3ccccc3C2)c1 | 0.03% (inactive)
90 | O=C(N[C@H](C(=O)N1CCC[C@H]1C(=O)NCCc1ccccc1Cl)c1ccccc1)c1ccccc1 | 1.78% (inactive)
91 | COc1cccc(-c2cnc(OC(C)(C)C)nc2OC(C)(C)C)c1 | 14.5% (active)
92 | Oc1ccc2ccc3cccc[n+]3c2c1 | 126% (active)
93 | O=C(CSc1nc(-c2ccco2)cc(C(F)(F)F)n1)NCc1cccs1 | 0.35% (inactive)
94 | Nc1nnn(CC(=O)N/N=C/c2ccccc2)n1 | -0.59% (inactive)
95 | c1ccc(C2CNCc3c2ccc2ccccc32)cc1 (stereo not given) | 25.6% (active)

— PubChem BioAssay AID651787 (The Scripps Research Institute Molecular Screening Center, 2012)
